Assay results pooled from the literature.
Lines come from different studies, so protocols differ.
Target: SRSF protein kinase 3 (SRPK3, Homo sapiens, UniProt Q9UPE1)

| SMILES | read-out | method | concentration | remaining binding |
| --- | --- | --- | --- | --- |
| CC(C)(C)c1ccc(-c2nc(CBr)nn2-c2cccc(O)c2)cc1 | cell-free assay | competition with immobilised ligand | 10 µM | 100% |
| COc1ccnn2ncc(-c3ccnc(N(C)C)n3)c12 | binding |  | 1 µM | 67% |
| Cc1c(NC(=O)c2cc(C(N)=O)nc3cc(F)ccc23)c(C(F)(F)F)nn1Cc1ccc(C#N)cc1 | cell-free assay | competition with immobilised ligand | 1 µM | 100% |
| O=C(c1ccc(Nc2nccc(-c3cc4ccccc4s3)n2)cc1)N1CCC(N2CCCC2)CC1 | binding | competition with immobilised ligand | 1 µM | 100% |
| CNC(=O)[C@@H]1CC[C@@H](n2c(-c3ccc4cnccc4c3)nc3ccc(C(=O)NCc4cccc(C(N)=O)c4)cc32)C1 | binding | competition with immobilised ligand | 1 µM | 92% |
| O=C(c1ccc(Nc2ncc(Cl)c(-c3ccc(Cl)s3)n2)cc1)N1CCC(N2CCCC2)CC1 | binding | competition with immobilised ligand | 1 µM | 100% |
| C[C@@H]1CCN(c2nccc(-c3cnn4ncccc34)n2)C1 | binding |  | 1 µM | 55% |
| CCC(=N\O)/C(C)=C/c1ccc(F)cc1 | cell-free assay | competition with immobilised ligand | 1 µM | 91% |
| c1cnn2ncc(-c3ccnc(N4CCC45COC5)n3)c2c1 | binding |  | 1 µM | 66% |
| C[C@@H]1CN(c2cc(-c3n[nH]c4ccc(OC5(C)CC5)cc34)ncn2)C[C@H](C)O1 | cell-free assay | competition with immobilised ligand | 0.1 µM | 100% |
| CC1CCCN1c1nccc(-c2cnn3ncccc23)n1 (stereo not drawn) | binding |  | 1 µM | 86% |
| CO[C@H]1CC[C@H](CNc2ccc(S(=O)(=O)NC(=O)c3ccc(N4CCN(CC5=C(c6ccc(Cl)cc6)CC(C)(C)CC5)CC4)cc3Oc3cnc4[nH]ccc4c3)cc2[N+](=O)[O-])CC1 | cell-free assay | competition with immobilised ligand | 1 µM | 100% |
| COc1cnc(Nc2cccc(S(N)(=O)=O)c2)nc1N1CCN(c2ccccc2)C(=O)C1 | binding | competition with immobilised ligand | 1 µM | 79% |
| CN(CCCC(F)(F)F)c1nccc(-c2cnn3ncccc23)n1 | binding |  | 1 µM | 100% |
| C=CC(=O)N1CCC(C(=O)NCC(=O)N2CCN(c3nc(-c4cnc(N)nc4C(F)F)nc(N4CCOCC4)n3)CC2)CC1 | binding | competition with immobilised ligand | 1 µM | 99% |
| NS(=O)(=O)c1cc(NC(=O)Cc2ccccc2)ccc1Oc1cccc(Cl)c1 | cell-free assay | competition with immobilised ligand | 1 µM | 100% |
| O=C(NCCCN1CCOCC1)c1ccc(Nc2nccc(-c3cc4ccccc4s3)n2)cc1 | binding | competition with immobilised ligand | 1 µM | 99% |
| N[C@@H]1CCN(c2nccc(-c3cnn4ncccc34)n2)C1 | binding |  | 1 µM | 81% |
| C[C@@H]1CN(c2ccc3ncc(-c4ccc5[nH]nc(C6CC6)c5c4)n3n2)C[C@H](C)O1 | binding | competition with immobilised ligand | 0.5 µM | 85% |
| CN(c1nccc(-c2cnn3ncccc23)n1)C1CC1 | binding |  | 1 µM | 83% |
| Cc1c(C(=O)O)cc(-c2ccc(C3CCNCC3)cc2)c2ccc(-c3ccc(C(F)(F)F)cc3)cc12 | binding | competition with immobilised ligand | 1 µM | 100% |
| O=C(Nc1c[nH]nc1C(=O)NC1CCNCC1)c1cc(F)cc(F)c1 | binding | competition with immobilised ligand | 1 µM | 88% |
| C[C@H](NC(=O)c1cnc2n1[C@](C)(Cc1ccc(C#N)cc1)C(=O)N2c1cc(Cl)c(F)c(Cl)c1)C(=O)NC1(c2ccccn2)CC1 | cell-free assay | competition with immobilised ligand | 1 µM | 100% |
| C[C@@H](c1ccc(-n2cnc3c(N)ncnc32)cc1)N1CCc2nn(C)c(Cc3ccccc3)c2C1=O | binding | competition with immobilised ligand | 0.1 µM | 76% |
